System: patients with advanced solid tumors or multiple myeloma
Assay: phase 1 dose escalation: safety, tolerability, DLT, MTD
Format: in vivo, human
In short: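 Modified accelerated titration from 7.5 mg, oral daily in 28-day cycles. Single-patient cohorts used 100% increments until the first drug-related grade ≥2 toxicity, then 6-patient cohorts used ~50% steps. A dose with ≥2 DLTs was nontolerated. MTD was the last lower dose with 0–1 of 6 DLTs in cycle 1. Adverse events were graded by NCI CTCAE version 4.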

CO[C@H]1CC[C@H](N2C(=O)CNc3ncc(-c4ccc(C(C)(C)O)nc4)nc32)CC1 [CC‐223]
Arthralgia (treatment‐related AE) (7.5 mg, Any Grade): 0 n (%)
Asthenia (treatment‐related AE) (7.5 mg, Any Grade): 0 n (%)
Decreased appetite (treatment‐related AE) (7.5 mg, Any Grade): 0 n (%)
Diarrhea (treatment‐related AE) (7.5 mg, Any Grade): 0 n (%)
Dry mouth (treatment‐related AE) (7.5 mg, Any Grade): 0 n (%)
Dysgeusia (treatment‐related AE) (7.5 mg, Any Grade): 1 (100) n (%)
Dyspnea (treatment‐related AE) (7.5 mg, Any Grade): 0 n (%)
Fatigue (treatment‐related AE) (7.5 mg, Any Grade): 1 (100) n (%)
Hyperglycemia (treatment‐related AE) (7.5 mg, Any Grade): 0 n (%)
Increased glycosylated hemoglobin (treatment‐related AE) (7.5 mg, Any Grade): 0 n (%)
Mucositis (treatment‐related AE) (7.5 mg, Any Grade): 0 n (%)
Nausea (treatment‐related AE) (7.5 mg, Any Grade): 1 (100) n (%)
Pruritus (treatment‐related AE) (7.5 mg, Any Grade): 0 n (%)
Rash (treatment‐related AE) (7.5 mg, Any Grade): 0 n (%)
Rash pruritic (treatment‐related AE) (7.5 mg, Any Grade): 0 n (%)
Thrombocytopenia (treatment‐related AE) (7.5 mg, Any Grade): 0 n (%)
Vomiting (treatment‐related AE) (7.5 mg, Any Grade): 0 n (%)
Arthralgia (treatment‐related AE) (7.5 mg, Grade ≥3): 0 n (%)
Asthenia (treatment‐related AE) (7.5 mg, Grade ≥3): 0 n (%)
Decreased appetite (treatment‐related AE) (7.5 mg, Grade ≥3): 0 n (%)
Diarrhea (treatment‐related AE) (7.5 mg, Grade ≥3): 0 n (%)
Dry mouth (treatment‐related AE) (7.5 mg, Grade ≥3): 0 n (%)
Dysgeusia (treatment‐related AE) (7.5 mg, Grade ≥3): 0 n (%)
Dyspnea (treatment‐related AE) (7.5 mg, Grade ≥3): 0 n (%)
Fatigue (treatment‐related AE) (7.5 mg, Grade ≥3): 0 n (%)
Hyperglycemia (treatment‐related AE) (7.5 mg, Grade ≥3): 0 n (%)
Increased glycosylated hemoglobin (treatment‐related AE) (7.5 mg, Grade ≥3): 0 n (%)
Mucositis (treatment‐related AE) (7.5 mg, Grade ≥3): 0 n (%)
Nausea (treatment‐related AE) (7.5 mg, Grade ≥3): 0 n (%)
Pruritus (treatment‐related AE) (7.5 mg, Grade ≥3): 0 n (%)
Rash (treatment‐related AE) (7.5 mg, Grade ≥3): 0 n (%)
Rash pruritic (treatment‐related AE) (7.5 mg, Grade ≥3): 0 n (%)
Thrombocytopenia (treatment‐related AE) (7.5 mg, Grade ≥3): 0 n (%)
Vomiting (treatment‐related AE) (7.5 mg, Grade ≥3): 0 n (%)
Dose interruptions (15 mg): 2
Dose reductions (15 mg): 0
Arthralgia (treatment‐related AE) (15 mg, Any Grade): 0 n (%)
Asthenia (treatment‐related AE) (15 mg, Any Grade): 1 (50) n (%)
Decreased appetite (treatment‐related AE) (15 mg, Any Grade): 0 n (%)
Diarrhea (treatment‐related AE) (15 mg, Any Grade): 1 (50) n (%)
Dry mouth (treatment‐related AE) (15 mg, Any Grade): 0 n (%)
Dysgeusia (treatment‐related AE) (15 mg, Any Grade): 1 (50) n (%)
Dyspnea (treatment‐related AE) (15 mg, Any Grade): 0 n (%)
Fatigue (treatment‐related AE) (15 mg, Any Grade): 1 (50) n (%)
Hyperglycemia (treatment‐related AE) (15 mg, Any Grade): 0 n (%)
Increased glycosylated hemoglobin (treatment‐related AE) (15 mg, Any Grade): 0 n (%)
Mucositis (treatment‐related AE) (15 mg, Any Grade): 1 (50) n (%)
Nausea (treatment‐related AE) (15 mg, Any Grade): 0 n (%)
Pruritus (treatment‐related AE) (15 mg, Any Grade): 1 (50) n (%)
Rash (treatment‐related AE) (15 mg, Any Grade): 1 (50) n (%)
Rash pruritic (treatment‐related AE) (15 mg, Any Grade): 0 n (%)
Thrombocytopenia (treatment‐related AE) (15 mg, Any Grade): 0 n (%)
Vomiting (treatment‐related AE) (15 mg, Any Grade): 0 n (%)
Arthralgia (treatment‐related AE) (15 mg, Grade ≥3): 0 n (%)
Asthenia (treatment‐related AE) (15 mg, Grade ≥3): 0 n (%)
Decreased appetite (treatment‐related AE) (15 mg, Grade ≥3): 0 n (%)
Diarrhea (treatment‐related AE) (15 mg, Grade ≥3): 0 n (%)
Dry mouth (treatment‐related AE) (15 mg, Grade ≥3): 0 n (%)
Dysgeusia (treatment‐related AE) (15 mg, Grade ≥3): 0 n (%)
Dyspnea (treatment‐related AE) (15 mg, Grade ≥3): 0 n (%)
Fatigue (treatment‐related AE) (15 mg, Grade ≥3): 0 n (%)
Hyperglycemia (treatment‐related AE) (15 mg, Grade ≥3): 0 n (%)
Increased glycosylated hemoglobin (treatment‐related AE) (15 mg, Grade ≥3): 0 n (%)
Mucositis (treatment‐related AE) (15 mg, Grade ≥3): 0 n (%)
Nausea (treatment‐related AE) (15 mg, Grade ≥3): 0 n (%)
Pruritus (treatment‐related AE) (15 mg, Grade ≥3): 0 n (%)
Rash (treatment‐related AE) (15 mg, Grade ≥3): 0 n (%)
Rash pruritic (treatment‐related AE) (15 mg, Grade ≥3): 0 n (%)
Thrombocytopenia (treatment‐related AE) (15 mg, Grade ≥3): 0 n (%)
Vomiting (treatment‐related AE) (15 mg, Grade ≥3): 0 n (%)
Dose interruptions (30 mg): 8
Dose reductions (30 mg): 0
Arthralgia (treatment‐related AE) (30 mg, Any Grade): 0 n (%)
Asthenia (treatment‐related AE) (30 mg, Any Grade): 2 (22) n (%)
Decreased appetite (treatment‐related AE) (30 mg, Any Grade): 4 (44) n (%)
Diarrhea (treatment‐related AE) (30 mg, Any Grade): 3 (33) n (%)
Dry mouth (treatment‐related AE) (30 mg, Any Grade): 1 (11) n (%)
Dysgeusia (treatment‐related AE) (30 mg, Any Grade): 0 n (%)
Dyspnea (treatment‐related AE) (30 mg, Any Grade): 1 (11) n (%)
Fatigue (treatment‐related AE) (30 mg, Any Grade): 4 (44) n (%)
Hyperglycemia (treatment‐related AE) (30 mg, Any Grade): 4 (44) n (%)
Increased glycosylated hemoglobin (treatment‐related AE) (30 mg, Any Grade): 0 n (%)
Mucositis (treatment‐related AE) (30 mg, Any Grade): 2 (22) n (%)
Nausea (treatment‐related AE) (30 mg, Any Grade): 4 (44) n (%)
Pruritus (treatment‐related AE) (30 mg, Any Grade): 1 (11) n (%)
Rash (treatment‐related AE) (30 mg, Any Grade): 1 (11) n (%)
Rash pruritic (treatment‐related AE) (30 mg, Any Grade): 1 (11) n (%)
Thrombocytopenia (treatment‐related AE) (30 mg, Any Grade): 1 (11) n (%)
Vomiting (treatment‐related AE) (30 mg, Any Grade): 2 (22) n (%)
Arthralgia (treatment‐related AE) (30 mg, Grade ≥3): 0 n (%)
Asthenia (treatment‐related AE) (30 mg, Grade ≥3): 0 n (%)
Decreased appetite (treatment‐related AE) (30 mg, Grade ≥3): 0 n (%)
Diarrhea (treatment‐related AE) (30 mg, Grade ≥3): 0 n (%)
Dry mouth (treatment‐related AE) (30 mg, Grade ≥3): 0 n (%)
Dysgeusia (treatment‐related AE) (30 mg, Grade ≥3): 0 n (%)
Dyspnea (treatment‐related AE) (30 mg, Grade ≥3): 0 n (%)
Fatigue (treatment‐related AE) (30 mg, Grade ≥3): 0 n (%)
Hyperglycemia (treatment‐related AE) (30 mg, Grade ≥3): 2 (22) n (%)
Increased glycosylated hemoglobin (treatment‐related AE) (30 mg, Grade ≥3): 0 n (%)
Mucositis (treatment‐related AE) (30 mg, Grade ≥3): 0 n (%)
Nausea (treatment‐related AE) (30 mg, Grade ≥3): 0 n (%)
Pruritus (treatment‐related AE) (30 mg, Grade ≥3): 0 n (%)
Rash (treatment‐related AE) (30 mg, Grade ≥3): 0 n (%)
Rash pruritic (treatment‐related AE) (30 mg, Grade ≥3): 0 n (%)
Thrombocytopenia (treatment‐related AE) (30 mg, Grade ≥3): 0 n (%)
Vomiting (treatment‐related AE) (30 mg, Grade ≥3): 0 n (%)
Dose interruptions (45 mg): 5
Dose reductions (45 mg): 1
Arthralgia (treatment‐related AE) (45 mg, Any Grade): 2 (22) n (%)
Asthenia (treatment‐related AE) (45 mg, Any Grade): 1 (11) n (%)
Decreased appetite (treatment‐related AE) (45 mg, Any Grade): 3 (33) n (%)
Diarrhea (treatment‐related AE) (45 mg, Any Grade): 4 (44) n (%)
Dry mouth (treatment‐related AE) (45 mg, Any Grade): 2 (22) n (%)
Dysgeusia (treatment‐related AE) (45 mg, Any Grade): 2 (22) n (%)

Source: paper PMC4832308 (Cancer, 2015)
